Measurements as given in ChEMBL document CHEMBL1914454, “Novel N-linked aminopiperidine inhibitors of bacterial topoisomerase type II: broad-spectrum antibacterial agents with reduced hERG activity” (J Med Chem, 2011).
Values after ≈ are worked out from the molar mass of the structure shown.

How the values were obtained:
[1] = target: Voltage-gated inwardly rectifying potassium channel KCNH2 (Homo sapiens, UniProt Q12809); experiment: Inhibition of human ERG by ionworks HT assay
Streptococcus pneumoniae = experiment: Antibacterial activity against penicillin-susceptible Streptococcus pneumoniae D39 after 18 to 24 hrs by broth microdilution method; assay type: functional
Procedure, shortened: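 CLSI broth microdilution in 2.2% (w/v) Mueller Hinton broth with 0.65% (v/v) lysed horse blood. Compounds diluted from DMSO to 2% DMSO final, 11 doubling dilutions from 64 to 0.06 μg/mL. Incubated at 35 °C for 18−24 h; read at 620 nm.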

[2] = Fraction unbound in human plasma at 10 uM after 16 hrs by equilibrium dialysis
Pseudomonas aeruginosa = experiment: Antibacterial activity against Pseudomonas aeruginosa PAO1 after 18 to 24 hrs by broth microdilution method; assay type: functional
Procedure, shortened: (§1)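 Broth microdilution following CLSI guidelines in Mueller Hinton broth. Compounds in DMSO, diluted to 2% DMSO final, 11 doubling dilutions from 64 to 0.06 μg/mL. Incubated at 35 °C for 18−24 h; growth read by absorbance at 620 nm.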

Staphylococcus aureus [3] = experiment: Antibacterial activity against methicillin-susceptible Staphylococcus aureus after 18 to 24 hrs by broth microdilution method; assay type: functional; procedure, shortened: as §1
Escherichia coli = experiment: Antibacterial activity against Escherichia coli W3110 after 18 to 24 hrs by broth microdilution method; assay type: functional; details: K-12 substr. W3110; procedure, shortened: as §1
[4] = Inhibition of Escherichia coli ATPase activity of topoisomerase 4 ParC/ParE subunit assessed as reduction in inorganic phosphate production after 24 hrs by ammonium molybdate/malachite-green based assay
Procedure, shortened: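 Each reaction contained 0.5 nM each of E. coli ParC and ParE, 0.16 mM ATP and 0.005 mg/mL sheared salmon sperm DNA in 20 mM Tris pH 8.0 with 50 mM ammonium acetate, 8.0 mM MgCl₂, 0.5 mM EDTA, 5 mM DTT, 2.5% glycerol and 0.005% Brij-35. Compound dilution series; 24 h at room temperature. Quenched with malachite green; absorbance read at 650 nm. IC50 is the mean of three replicate experiments.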

[5] = Octanol-phosphate buffer partition coefficient, log D of the compound at pH 7.4 by LC/MS/UV analysis
Mus musculus [6] = experiment: AUC (infinity) in Staphylococcus aureus ARC516 infected in CD1 mouse neutropenic thigh infection model at 24 mg/kg, ip qd by LC-MS/MS analysis; assay type: ADME, organism-based; set-up: time infinity, dose 24 mg/kg, route intraperitoneal; details: in vivo
Procedure, shortened: (§2)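 CD-1 mice made neutropenic with ip cyclophosphamide (150 mg/kg day −4, 100 mg/kg day −1), thigh-infected with S. aureus ARC516 (target 5 × 10⁵ cfu/thigh). Dosed ip once daily starting 2 h post-infection, in 5% dextrose with lactic acid, pH 5.0. Groups of three sacrificed at timed intervals; cardiac-puncture blood; plasma analysed by LC-MS/MS; noncompartmental analysis.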

[7] = Volume of distribution in Beagle dog at 3 mg/kg, iv; assay type: ADME, organism-based, Canis lupus familiaris; set-up: dose 3 mg/kg, route intravenous; details: in vivo
Procedure, shortened: (§3)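 Plasma was sampled from 0 to 24 h and drug measured by LC–MS/MS. Parameters came from noncompartmental analysis.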

Mus musculus [8] = experiment: AUC (infinity) in Staphylococcus aureus ARC516 infected in CD1 mouse neutropenic thigh infection model at 48 mg/kg, ip qd by LC-MS/MS analysis; assay type: ADME, organism-based; set-up: dose 48 mg/kg, route intraperitoneal, time infinity; details: in vivo; procedure, shortened: as §2
Mus musculus [9] = experiment: AUC (infinity) in Staphylococcus aureus ARC516 infected in CD1 mouse neutropenic thigh infection model at 12 mg/kg, ip qd by LC-MS/MS analysis; assay type: ADME, organism-based; set-up: time infinity, dose 12 mg/kg, route intraperitoneal; details: in vivo; procedure, shortened: as §2
Staphylococcus aureus [10] = experiment: Antibacterial activity against Staphylococcus aureus ARC516 infected in CD1 mouse neutropenic thigh infection model assessed as 1 log reduction in colony forming unit per […] at 36 mg/kg, ip qd administered 2 hrs post-infection measured 24 hrs post-treatment relative to vehicle treated control; assay type: functional; details: route intraperitoneal
Procedure, shortened: (§4)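 CD-1 mice were made neutropenic with ip cyclophosphamide, 150 mg/kg at 4 days and 100 mg/kg at 1 day before infection. Methicillin-susceptible strain, target inoculum 5 × 10⁵ cfu/thigh. Groups of five received ip drug q.d. in 5% dextrose with lactic acid, pH 5.0, starting 2 h post-infection; five mice got vehicle. At 24 h, thighs were homogenized, plated on tryptic soy agar and incubated at 37 °C overnight for cfu.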

Staphylococcus aureus [11] = experiment: Antibacterial activity against Staphylococcus aureus ARC516 infected in CD1 mouse neutropenic thigh infection model assessed as 1 log reduction in colony forming unit per […] at 12 mg/kg, ip qd administered 2 hrs post-infection measured 24 hrs post-treatment relative to vehicle treated control; assay type: functional; details: route intraperitoneal; procedure, shortened: as §4
[12] = Half life in Beagle dog at 3 mg/kg, iv; assay type: ADME, organism-based, Canis lupus familiaris; set-up: dose 3 mg/kg, route intravenous; details: in vivo; procedure, shortened: as §3
[13] = AUC in Wistar Han rat at 4 mg/kg, iv; assay type: ADME, organism-based; set-up: dose 4 mg/kg, route intravenous; details: plasma
Procedure, shortened: (§5)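 Groups of three Wistar Han rats received a bolus injection into a cannulated jugular vein. Serial 200 μL whole-blood samples taken over time; plasma drug measured by LC-MS/MS; parameters estimated by noncompartmental analysis.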

[14] = Clearance in Beagle dog at 3 mg/kg, iv; assay type: ADME, organism-based, Canis lupus familiaris; set-up: dose 3 mg/kg, route intravenous; details: in vivo; procedure, shortened: as §3
[15] = Half life in Wistar Han rat at 4 mg/kg, iv; assay type: ADME, organism-based; set-up: dose 4 mg/kg, route intravenous; details: in vivo; procedure, shortened: as §5
Staphylococcus aureus [16] = experiment: Antibacterial activity against Staphylococcus aureus ARC516 infected in CD1 mouse neutropenic thigh infection model assessed as 1 log reduction in colony forming unit per […] at 48 mg/kg, ip qd administered 2 hrs post-infection measured 24 hrs post-treatment relative to vehicle treated control; assay type: functional; details: route intraperitoneal; procedure, shortened: as §4
[17] = Clearance in Wistar Han rat at 4 mg/kg, iv; assay type: ADME, organism-based; set-up: dose 4 mg/kg, route intravenous; details: in vivo; procedure, shortened: as §5
Staphylococcus aureus [18] = experiment: Antibacterial activity against Staphylococcus aureus ARC516 infected in CD1 mouse neutropenic thigh infection model assessed as 1 log reduction in colony forming unit per […] at 24 mg/kg, ip qd administered 2 hrs post-infection measured 24 hrs post-treatment relative to vehicle treated control; assay type: functional; details: route intraperitoneal; procedure, shortened: as §4
[19] = Volume of distribution in Wistar Han rat at 4 mg/kg, iv; assay type: ADME, organism-based; set-up: dose 4 mg/kg, route intravenous; details: in vivo; procedure, shortened: as §5
[20] = AUC in Beagle dog at 3 mg/kg, iv; assay type: ADME, organism-based, Canis lupus familiaris; set-up: dose 3 mg/kg, route intravenous; details: plasma; procedure, shortened: as §3
Mus musculus [21] = experiment: AUC (infinity) in Staphylococcus aureus ARC516 infected in CD1 mouse neutropenic thigh infection model at 36 mg/kg, ip qd by LC-MS/MS analysis; assay type: ADME, organism-based; set-up: dose 36 mg/kg, route intraperitoneal, time infinity; details: in vivo
Procedure, shortened: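 Plasma exposure in CD-1 mice, measured for analysis of the efficacy studies. Groups of three mice were sacrificed at timed intervals and whole blood was drawn by cardiac puncture. Plasma compound levels were measured by LC–MS/MS, and parameters were estimated by a noncompartmental model.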

Sequence of Voltage-gated inwardly rectifying potassium channel KCNH2 (Q12809 whole entry): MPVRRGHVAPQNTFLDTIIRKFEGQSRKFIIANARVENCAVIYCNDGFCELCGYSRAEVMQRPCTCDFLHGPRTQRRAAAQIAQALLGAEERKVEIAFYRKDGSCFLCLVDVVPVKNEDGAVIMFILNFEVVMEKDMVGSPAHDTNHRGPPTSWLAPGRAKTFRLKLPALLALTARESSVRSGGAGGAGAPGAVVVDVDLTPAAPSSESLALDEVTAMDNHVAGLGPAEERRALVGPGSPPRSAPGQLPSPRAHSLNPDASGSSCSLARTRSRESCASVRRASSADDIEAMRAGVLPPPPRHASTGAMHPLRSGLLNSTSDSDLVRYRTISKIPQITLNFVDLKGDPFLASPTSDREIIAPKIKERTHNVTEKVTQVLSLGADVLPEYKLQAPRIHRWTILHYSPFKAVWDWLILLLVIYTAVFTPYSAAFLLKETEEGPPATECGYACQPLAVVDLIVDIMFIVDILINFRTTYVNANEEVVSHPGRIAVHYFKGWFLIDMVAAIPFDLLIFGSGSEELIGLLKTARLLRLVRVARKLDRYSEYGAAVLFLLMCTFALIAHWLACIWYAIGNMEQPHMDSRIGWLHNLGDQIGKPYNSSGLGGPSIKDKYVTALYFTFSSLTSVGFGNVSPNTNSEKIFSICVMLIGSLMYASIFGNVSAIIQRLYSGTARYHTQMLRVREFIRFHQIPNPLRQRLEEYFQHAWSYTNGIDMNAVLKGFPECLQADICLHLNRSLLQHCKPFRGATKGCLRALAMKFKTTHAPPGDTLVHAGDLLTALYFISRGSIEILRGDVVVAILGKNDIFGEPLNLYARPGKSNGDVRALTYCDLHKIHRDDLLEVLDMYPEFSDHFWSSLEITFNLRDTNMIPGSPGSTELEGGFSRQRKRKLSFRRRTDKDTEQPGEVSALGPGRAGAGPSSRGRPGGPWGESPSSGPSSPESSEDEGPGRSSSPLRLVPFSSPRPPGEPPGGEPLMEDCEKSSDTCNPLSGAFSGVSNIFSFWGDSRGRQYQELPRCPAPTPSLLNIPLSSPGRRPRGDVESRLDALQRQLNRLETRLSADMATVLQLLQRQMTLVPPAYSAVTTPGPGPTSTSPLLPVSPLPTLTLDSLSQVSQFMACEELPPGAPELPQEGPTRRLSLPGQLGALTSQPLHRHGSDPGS

MIC (Streptococcus pneumoniae)	fraction unbound at 16 h, 10 µM [2]	MIC (Pseudomonas aeruginosa)	MIC (Staphylococcus aureus [3])	MIC (Escherichia coli)	IC50 [4]	logD ([5]; octanol/phosphate buffer)	Compound	IC50 [1]	other results
0.5 µg/mL (≈ 1.07 µM)	0.26	4 µg/mL (≈ 8.56 µM)	1 µg/mL (≈ 2.14 µM)	0.5 µg/mL (≈ 1.07 µM)	4.4 nM	0.5	COc1ccc2c(c1)N(CCN1CCC(NCc3ccc4c(n3)NC(=O)CO4)CC1)C(=O)OC2	42000 nM	
0.06 µg/mL (≈ 0.133 µM)	0.31	> 8 µg/mL	0.03 µg/mL (≈ 0.0666 µM)	1.5 µg/mL (≈ 3.33 µM)	22 nM	1.32	COc1ccc2ccc(=O)n(CCN3CCC(NCc4cc5c(cn4)OCCO5)CC3)c2c1	34000 nM	
0.03 µg/mL (≈ 0.0646 µM)		> 8 µg/mL	0.02 µg/mL (≈ 0.0431 µM)	0.5 µg/mL (≈ 1.08 µM)		1.72	COc1ccc2c(C)cc(=O)n(CCN3CCC(NCc4cc5c(cn4)OCCO5)CC3)c2c1	23000 nM	
1 µg/mL (≈ 2.15 µM)		> 8 µg/mL	2 µg/mL (≈ 4.3 µM)	> 8 µg/mL	82 nM		COc1ccc2c(C)nc(=O)n(CCN3CCC(NCc4cc5c(cn4)OCCO5)CC3)c2c1	> 33000 nM	logD ([5]; octanol/water): 0.29
0.06 µg/mL (≈ 0.133 µM)	0.57	4 µg/mL (≈ 8.86 µM)	0.02 µg/mL (≈ 0.0443 µM)	0.5 µg/mL (≈ 1.11 µM)	5 nM	0.93	COc1ccc2ncc(=O)n(CCN3CCC(NCc4cc5c(cn4)OCCO5)CC3)c2c1	19000 nM	AUC (Mus musculus [6]): 0.76 µg/h/mL; Vd [7]: 11 L/kg; AUC (Mus musculus [8]): 1.79 µg/h/mL; AUC (Mus musculus [9]): 0.47 µg/h/mL; FC (Staphylococcus aureus [10]): 1.5; FC (Staphylococcus aureus [11]): 0.05; half-life [12]: 8.3 h; AUC [13]: 190 ng·h/mL; clearance [14]: 21 mL/min/kg; half-life [15]: 2.8 h; FC (Staphylococcus aureus [16]): 2.79; clearance [17]: 338 mL/min/kg; FC (Staphylococcus aureus [18]): 1.17; Vd [19]: 32 L/kg; AUC [20]: 2300 ng·h/mL; AUC (Mus musculus [21]): 1.17 µg/h/mL
0.25 µg/mL (≈ 0.552 µM)	0.27	> 8 µg/mL	0.13 µg/mL (≈ 0.287 µM)	2 µg/mL (≈ 4.42 µM)	13 nM	0.2	COc1ncc2ccc(=O)n(CCN3CCC(NCc4cc5c(cn4)OCCO5)CC3)c2n1	206000 nM	
0.25 µg/mL (≈ 0.551 µM)	0.96	> 8 µg/mL	0.25 µg/mL (≈ 0.551 µM)	2 µg/mL (≈ 4.41 µM)	28 nM	0.14	COc1ncc2ncc(=O)n(CCN3CCC(NCc4cc5c(cn4)OCCO5)CC3)c2n1	81000 nM	
0.05 µg/mL (≈ 0.111 µM)	0.31	> 8 µg/mL	0.02 µg/mL (≈ 0.0443 µM)	0.5 µg/mL (≈ 1.11 µM)	2 nM	1.16	COc1ccc2ccc(=O)n(CCN3CCC(NCc4cc5c(cn4)OCCO5)CC3)c2n1	40000 nM	
1 µg/mL (≈ 2.21 µM)	0.17	> 8 µg/mL	1 µg/mL (≈ 2.21 µM)	8 µg/mL (≈ 17.7 µM)	28 nM	0.68	COc1cc2c(ccc(=O)n2CCN2CCC(NCc3cc4c(cn3)OCCO4)CC2)cn1		
8 µg/mL (≈ 17.2 µM)		8 µg/mL (≈ 17.2 µM)	> 8 µg/mL	2 µg/mL (≈ 4.3 µM)	26 nM		COc1ccc2nnc(=O)n(CCN3CCC(NCc4ccc5c(n4)NC(=O)CO5)CC3)c2c1		
